# In the library only some 1.2% were active in any assay of this set; here they are far more common.
# Diaph act CS = counter-screen for diaphorase-based assays: diaphorase activators and chemical reducers; Diaphorase/resazurin coupled assay, resorufin fluorescence, 16 min; stronger effect = higher value; 1 = vehicle wells, 0 = NADH-free wells; activation factor at 20 µM; 0.005% of 190,000 active;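 active means diaphorase activity raised at least twofold by the compound at 20 µM; inactive means activation factor below 2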
#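 Test system: Clostridium kluyveri diaphorase, purified enzyme; input: enzyme 0.07 U/mL final; buffer or medium: 50 mM HEPES pH 7.4 with 4.542 mM MgCl2, 0.005% Tween 20; also added: 0.114 mM NADH and 0.1 mM resazurin, final amounts; schedule: 16 min enzyme reaction, ambient temperature; technique: fluorescence of resorufin, 544 nm excitation, 590 nm emission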
# G6PDH counter = counter-screen for G6PDH assay hits: L. mesenteroides G6PDH inhibition | Purified L. mesenteroides G6PDH, diaphorase/resazurin coupled fluorescence, 45 min | inhibition, % at 5 µM | 0.12% of 200,000 active | AID 1020; in the data active means inhibition above about 50%
# Diaph inh CS = inhibits diaphorase or chemically oxidizes, flagging diaphorase assay artifacts. inhibition, % at 20 µM. 0.69% of 190,000 active. diaphorase resazurin-to-resorufin fluorescence, NADH, 16 min; bacterial (C. kluyveri) enzyme, not human. AID 1217;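 active means primary screen inhibition at 20 µM above a set limit, cut at about 50% in these data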;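 further: plate controls were DMSO with full reaction for no effect and wells lacking NADH for full effect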
#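 material = Clostridium kluyveri diaphorase enzyme | amount = 0.14 U/mL diaphorase, enzyme working solution | schedule = incubation 16 min, room temperature | detection = fluorescence of resorufin formed from resazurin, Ex 544/Em 590 nm | benchmarks = positive control minus NADH, DMSO neutral control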
# PfGluPho inh = PfG6PD (Plasmodium falciparum) enzyme inhibition. PfGluPho enzyme, NADPH resazurin-diaphorase fluorescence. 0.78% of 350,000 active. inhibition, % at 20 µM. AID 504690;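 active means inhibition reaching at least a set limit at 20 µM in the primary screen, cut at about 59% in these data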;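 further: 0% = DMSO wells with substrate and 100% = DMSO wells lacking glucose-6-phosphate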
# HKDC1 inhibitor = inhibitors of human hexokinase HKDC1 | Q2TB90 | recombinant HKDC1, G6PDH/diaphorase resazurin coupled fluorescence | inhibition, % at 20 µM | 0.16% of 340,000 active | AID 493160;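 active means inhibition above about 35% when tested at 20 µM, limit read from the data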;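 further: plate controls were DMSO wells with enzyme for no effect and DMSO wells lacking enzyme for full effect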
# Target sequence (Q2TB90 whole entry, looked up): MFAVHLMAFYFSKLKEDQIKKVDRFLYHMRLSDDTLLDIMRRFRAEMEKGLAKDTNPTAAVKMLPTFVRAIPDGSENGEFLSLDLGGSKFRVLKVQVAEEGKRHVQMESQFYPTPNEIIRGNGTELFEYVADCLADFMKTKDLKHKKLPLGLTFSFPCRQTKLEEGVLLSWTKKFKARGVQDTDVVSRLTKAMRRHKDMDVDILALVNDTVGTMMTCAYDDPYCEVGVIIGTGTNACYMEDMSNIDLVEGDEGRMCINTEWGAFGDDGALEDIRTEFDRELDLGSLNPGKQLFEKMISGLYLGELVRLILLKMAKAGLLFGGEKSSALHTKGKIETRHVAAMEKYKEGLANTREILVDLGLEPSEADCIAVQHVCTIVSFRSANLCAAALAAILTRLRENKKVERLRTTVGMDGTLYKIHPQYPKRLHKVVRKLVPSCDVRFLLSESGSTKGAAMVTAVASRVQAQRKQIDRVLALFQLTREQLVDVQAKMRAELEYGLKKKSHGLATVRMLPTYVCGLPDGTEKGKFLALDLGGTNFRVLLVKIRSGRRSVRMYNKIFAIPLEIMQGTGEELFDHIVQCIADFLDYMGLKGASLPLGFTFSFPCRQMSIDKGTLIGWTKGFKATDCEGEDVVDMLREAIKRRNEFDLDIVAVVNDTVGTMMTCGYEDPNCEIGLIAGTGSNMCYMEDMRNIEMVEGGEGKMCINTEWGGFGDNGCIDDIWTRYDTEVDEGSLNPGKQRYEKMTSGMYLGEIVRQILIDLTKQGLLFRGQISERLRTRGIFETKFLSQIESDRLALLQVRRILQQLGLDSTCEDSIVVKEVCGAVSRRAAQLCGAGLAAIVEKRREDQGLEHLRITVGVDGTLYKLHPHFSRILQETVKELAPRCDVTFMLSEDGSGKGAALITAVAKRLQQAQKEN
#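 Assay system: recombinant HKDC1 hexokinase; detection: coupled resazurin fluorescence, excitation 525 nm, emission 613 nm; benchmarks: DMSO-plus-enzyme-mix negative control, buffer-substituted positive control; compound dosing: single 20 µM dose; schedule: 90 min at room temperature in dark; also added: glucose plus 1 mM ATP as hexokinase substrates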
# PfG6PD confirm = PfG6PD inhibition, single-dose confirmed; 34% of 2,400 active; AID 504753; shares compounds with PfGluPho inh; inhibition, % at 20 µM; recombinant PfGluPho, NADPH-diaphorase-resazurin fluorescence;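 active means inhibition of at least 50% at 20 µM in any single replicate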;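 further: 0% = DMSO with substrate and 100% = DMSO lacking glucose-6-phosphate substrate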
# Diaphorase 10uM = diaphorase inhibition or oxidation at 10 uM NADPH; shares compounds with PfGluPho inh; diaphorase-coupled resazurin reduction, fluorescence, NADPH 10 uM; inhibition, % at 20 µM; 39% of 820 active; AID 504862;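 active means average inhibition reaching 50% or more with the compound at 20 µM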;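 further: resorufin red fluorescence formed as diaphorase reduces resazurin using NADPH; 0% = DMSO with enzyme and 100% = DMSO without enzyme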
# Diaph ctr 30uM = inhibits diaphorase or oxidizes, flagging false PfG6PD hits | shares compounds with PfGluPho inh | Diaphorase/resazurin coupled assay, resorufin fluorescence, 30 uM NADPH | inhibition, % at 20 µM | 29% of 820 active | AID 504863;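 active means inhibition averaging 50% or more, tested at 20 µM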;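 further: 0% = DMSO with enzyme and 100% = DMSO wells lacking diaphorase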
# Starred values were filed as active, the others as inactive; · = no result given.
SMILES,Diaph act CS,G6PDH counter,Diaph inh CS,PfGluPho inh,HKDC1 inhibitor,PfG6PD confirm,others
CC(=O)Nc1ccc(N(C(=O)Cc2cccs2)C(C(=O)NC2CCCC2)c2ccncc2)cc1 (stereo unspecified),·,·,·,-11,-5,·,
CCCCOC(=O)C1=C(C)Nc2ncnn2C1c1ccc(OCC)c(OC)c1 (stereo unspecified),0.8,-5,19,62*,-5,29,
C=CCn1c(C)cc(C(=O)CSc2nnc(C3CC3)n2C2CC2)c1C,·,·,·,39,-1,·,
Oc1ccccc1C1Nc2cccc3cccc(c23)N1,0.7,19,34,12,3,·,
C/C(Cn1nnc([N+](=O)[O-])n1)=N\NC(=O)c1cccc(Cl)c1,0.9,18,12,68*,8,59*,Diaphorase 10uM=27;Diaph ctr 30uM=26
N#C/C(=C/c1ccc(N2CCOCC2)o1)c1ccc(Br)cc1,0.7,4,31,80*,2,28,
CCOc1ccc(-c2nnc3sc(COc4ccccc4)nn23)cc1,1,2,-1,-9,-2,·,
CCCN(C1CCS(=O)(=O)C1)S(=O)(=O)c1cc(OC)ccc1OC (stereo unspecified),·,·,·,-8,-4,·,
COc1ccc(N=Cc2c(O)ccc3ccccc23)cc1,0.6,40,40,31,17,·,
O=[N+]([O-])/C(C(Cl)=C(Cl)Cl)=C1\Nc2ccccc2O1,·,·,·,-7,4,·,
CCc1nnc(N/N=C/c2ccc(O)c(OC)c2)n1N,·,·,·,72*,4,24,
CC(=O)OCCCNc1cc(Sc2ccc(C)cc2)c2nonc2c1[N+](=O)[O-],0.7,-24,34,17,3,·,
Cc1c(/C=C/C(=O)c2ccc(C(C)C)cc2)cnn1C,0.9,8,10,68*,0,42,
O=S(=O)(c1ccccc1)N1CCN=C1SCc1cccc(Cl)c1,0.8,-3,22,82*,-4,43,
COc1cc(NCc2ccccc2)c2ncn(C(C)C)c2c1,·,·,·,61*,7,56*,Diaphorase 10uM=-3;Diaph ctr 30uM=-10
CC1=CC(=Nc2c(C)n(C)n(-c3ccccc3)c2=O)C=C(C)C1=O,0.3,2,70*,72*,6,57*,Diaphorase 10uM=64*;Diaph ctr 30uM=69*
CCOC(=O)/C(=C\c1ccccc1)C(=O)c1cc(C(C)=O)c(Nc2ccccc2)s1,0.8,0,24,-1,20,·,
Cc1c(CCC(=O)NCCCC(=O)O)c(=O)oc2cc3oc4c(c3cc12)CCCC4,·,·,·,-19,8,·,
O=C1C=C(c2ccc(F)c(Cl)c2)C[C@@H](c2ccc(F)cc2)C1,·,·,·,-2,2,·,
COc1ccc(S(=O)(=O)N(Cc2ccccc2)Cc2nc3ccccc3c(=O)[nH]2)cc1,0.8,-5,15,1,6,·,
COc1ccccc1C(=O)N=c1sc2c(C)ccc(OC)c2n1C,·,·,·,63*,2,10,
FC(F)c1nc2ccccc2[nH]1,0.9,12,11,-7,-9,·,
O=C(COC(=O)CSc1ccc([N+](=O)[O-])cc1)NCCCc1ccccc1,·,·,·,66*,9,-9,
CC1Sc2ccc(C(=O)NCc3ccccn3)cc2NC1=O (stereo unspecified),·,·,·,60*,0,15,
Cc1nc2ccc(NC(=O)CSc3nnc(C)s3)cc2[nH]1,·,·,·,-1,-4,·,
SMILES,Diaph act CS,G6PDH counter,Diaph inh CS,PfGluPho inh,HKDC1 inhibitor,PfG6PD confirm,others
CC1C(=O)N2CCCc3cc(NC(=O)COc4ccccc4)cc1c32 (stereo unspecified),·,·,·,0,-4,·,
Cc1ccc(S(=O)(=O)NNc2nc3ccccc3nc2C(F)(F)F)cc1,0.7,-5,33,65*,0,20,
COc1ccccc1N1CCN(S(=O)(=O)CCNC(=O)C2CCCCC2)CC1,·,·,·,-3,-4,·,
CCCOC(=O)c1c(NC(=O)C2CCCO2)sc(C(=O)OC)c1C (stereo unspecified),1,7,-2,59*,-7,21,
Cc1ccc(NC(=O)C(C)Sc2nc3nc(C)cc(C)n3n2)cc1 (stereo unspecified),·,·,·,9,20,·,
COc1ccc(-n2c(SCC#N)nc3c(sc(=S)n3-c3ccccc3)c2=O)c(OC)c1,·,·,·,91*,-2,41,
Cc1ccc(-c2cc(C(=O)N3CCN(c4ncccn4)CC3)c3cc(Br)ccc3n2)o1,0.8,8,19,62*,3,-11,
COc1ccc(C(=S)N2CCN(c3ccccc3Cl)CC2)cc1OC,·,·,·,47,-8,·,
CC(C)c1ccc(N=C2N=C(N)c3ccccc32)cc1,·,·,·,59*,0,30,
O=C1C(c2ccccc2)=[N+]([O-])c2ccccc21,·,·,·,61*,25,12,
O=C(/C=C1\C(=O)Nc2ccccc21)/C=C1\C(=O)Nc2ccccc21,·,·,·,81*,13,41,
CCc1ccc(N2C(=O)C3ON(c4ccccc4)C(c4ccco4)C3C2=O)cc1 (stereo unspecified),0.7,3,28,4,1,·,
C#CCOCCOCCOCCNc1nc(N2CCN(C(=O)[C@H](CCCCN)n3cc([C@@H](N)C(C)CC)nn3)CC2)nc(N2CCN(C(=O)[C@H](Cc3cc4ccccc4[nH]3)n3cc([C@@H](N)C(C)CC)nn3)CC2)n1 (stereo partly specified),·,·,·,61*,7,37,
Cc1ccc(NCc2ccccc2OCc2ccccc2F)cc1,1.1,-1,-8,23,3,·,
Cc1nc2ccccn2c1C(=O)/C=C/c1ccc(F)cc1,0.9,10,8,24,4,·,
Cn1c2ccccc2c2nnc(SCN3C(=O)c4ccccc4C3=O)nc21,0.7,0,28,·,·,·,
CCc1nc2ccc(C(=O)NCCc3ccc(OC)c(OC)c3)cc2nc1CC,·,·,·,3,-3,·,
Cn1c(=O)c(C(=O)COC(=O)c2cc(-c3ccco3)nc3ccccc23)c(N)n(Cc2ccccc2)c1=O,0.9,18,15,·,·,·,
Nc1ccccc1SCC(=O)Nc1cccc2ccccc12,·,·,·,67*,16,10,
CCc1c(C)c(C#N)c2nc3ccccc3n2c1NCCN(C)C,0.9,-12,7,0,-11,·,
